Measured values collected from several papers.
Observed: metabolic stability
Species: human

SMILES	medium	concentration	half-life
O=c1ccc2cc(O)ccc2o1	liver microsomes	20 µM	63.5 min
COc1ccc([C@@H]2Sc3ccccc3N(CCN(C)C)C(=O)[C@@H]2OC(C)=O)cc1	liver microsomes		53.5 min
CC(C)Oc1ccc(S(=O)(=O)c2ccc(Oc3cc(OCC(N)=O)c(C(=O)C(Cl)Cl)cc3[N+](=O)[O-])cc2)cc1	liver microsomes	20 µM	46.7 min
CCOc1ccc(NC(C)=O)cc1	liver microsomes		67.1 min
CCC(CC)COC(=O)[C@H](C)N[P@](=O)(OC[C@@H]1C[C@@H](O)[C@H](n2cnc3c(N)nc(F)nc32)O1)Oc1ccccc1	liver microsomes	1 µM	1.42 min
O=C(c1ccc(F)cc1)C1CCN(CCn2c(=O)[nH]c3ccccc3c2=O)CC1	liver microsomes		35.4 min
Nc1ncnc2c1ncn2[C@@H]1O[C@H](CO)C[C@H]1O	liver microsomes	1 µM	12.3 min
O=c1ccc2ccc(O)cc2o1	hepatocytes	1 µM	12.4 min
CCOc1ccc2ccc(=O)oc2c1	hepatocytes	1 µM	11.4 min
CC1(CN)CCN(c2cnc3c(Sc4ccncc4Cl)n[nH]c3n2)CC1	liver microsomes		36.7 min
CSc1ncc(Br)c(C(=O)N[C@@H](CCC(=O)O)C(=O)N[C@@H](Cc2ccc3ccccc3c2)C(=O)N[C@@H](CC(C)C)C(=O)N[C@@H]2C[C@H]2c2ccccc2)n1	plasma		1900 min
O=C1CC[C@H](N2Cc3cc(N4CCN(CC5CCN(c6ccc([C@@H]7c8ccc(O)cc8CC[C@@H]7c7ccccc7)cc6)CC5)CC4)ccc3C2=O)C(=O)N1	hepatocytes	1 µM	53.8 min
CC(C)[N+](C)(CCOC(=O)C1c2ccccc2Oc2ccccc21)C(C)C	plasma		25.8 min
CCC(CC)COC(=O)[C@H](C)N[P@@](=O)(OC[C@@H]1C[C@@H](O)[C@H](n2cnc3c(N)ncnc32)O1)Oc1ccccc1	liver microsomes	1 µM	0.67 min
O=c1ccc2ccc(O)cc2o1	liver microsomes		1.85 min
